The text below walks through data of ChEMBL document CHEMBL1126928, “N-(1-arylpropionyl)-4-aryltetrahydropyridines, a new class of high-affinity selective sigma receptor ligands” (J Med Chem, 1993).

The target of assay [1] is T1, D(2) dopamine receptor (Bos taurus, UniProt P20288). The assay is described as follows: Binding affinity against Dopamine receptor D2 in bovine striatal homogenate using 200 pM [3H]- spiperone and 250 nM unlabeled ketanserin. The method in brief:
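Bovine striatal homogenate, run like the σ assay, with 200 pM [³H]spiperone (21.2 Ci/mmol). Incubation buffer pH 7.40 containing 250 nM ketanserin to block 5-HT2 binding. Measured by filtration and scintillation counting. Results given as IC50.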

Assay [2] addresses T2, Serotonin 1 (5-HT1) receptor (Rattus norvegicus) (UniProt P28564+P30940+P19327+P28565). The assay is described as follows: Percent inhibition of binding of 3.0 nM [3H]5-HT to 5-hydroxytryptamine 1 receptor in rat caudate membranes at 10 e -5 M. As to conditions: Membrane. The format is cell membranes. Summed up: (§1)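 Rat caudate membranes incubated with 3.0 nM [3H]-5-HT binoxalate. Percent inhibition recorded at 10^-5 M test compound, with nonspecific binding set with 10 μM unlabeled 5-HT.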

Assay [3] has as its target T3, Serotonin 2 (5-HT2) receptor (Rattus norvegicus) (UniProt P30994+P08909+P14842). The assay is described as follows: Percent inhibition of binding of 1.0 nM [3H]-ketanserin to 5-hydroxytryptamine 2 receptor in rat cortical membranes at 10 e-5 M. Format: cell membranes. As to conditions: Membrane. The method in brief:
(§2)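 1.0 nM [3H]ketanserin bound to rat cortical membranes. Percent inhibition measured at 10^-5 M test compound, with nonspecific binding defined by 10 μM methysergide.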

The target of assay [4] is D(1A) dopamine receptor (Rattus norvegicus) (UniProt P18901). The assay is described as follows: Binding affinity for dopamine receptor D1 in rat striatal membranes using 500 pM [3H]- SCH 23390 radioligand. As to conditions: Striatum; Membrane. Format: cell membranes. Summed up:
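Test compound at 10^-5 M, reported as percent inhibition of 500 pM [3H]SCH 23390 binding to rat striatal membranes. Nonspecific binding defined with 100 nM unlabeled SCH 23390.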

For assay [5], the target named is Glutamate receptor ionotropic, NMDA 2C (Rattus norvegicus) (UniProt Q00961). The assay is described as follows: Binding affinity for Phencyclidine receptor (1 uM) using 2 nM [3H]- TCP radioligand. The method in brief: (§3)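 Test compound at 10^-5 M, reported as percent inhibition of 2 nM [3H]TCP binding. Binding defined with 1 μM PCP.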
Assay [6] concerns the target T1, D(2) dopamine receptor. The assay is described as follows: Inhibition of binding against Dopamine receptor D2 in bovine striatal homogenate using 200 pM [3H]- spiperone and 250 nM unlabeled ketanserin.
In assay [7] the target is T2, Serotonin 1 (5-HT1) receptor (Rattus norvegicus). The assay is described as follows: Percent inhibition of binding of 3.0 nM [3H]5-HT to 5-hydroxytryptamine 1 receptor in rat caudate membranes at 10 e -5 M. Format: cell membranes. The settings on record: Membrane. Summed up: as §1
In assay [8] the target is T3, Serotonin 2 (5-HT2) receptor (Rattus norvegicus). The assay is described as follows: Percent inhibition of binding of 1.0 nM [3H]ketanserin to 5-hydroxytryptamine 2 receptor in rat cortical membranes at 10 e -5 M. The format is cell membranes. As to conditions: Membrane. The method in brief: as §2
The next assay is filed under the species Rattus norvegicus. The assay is described as follows: Binding affinity against Phencyclidine receptor (1 uM) using 2 nM [3H]- TCP radioligand. The method in brief: as §3
Assay [9] concerns the target Glutamate receptor ionotropic, NMDA 2C (Rattus norvegicus) (UniProt Q00961). The assay is described as follows: Binding affinity for Phencyclidine receptor (1 uM) using 2 nM [3H]- TCP radioligand. The method in brief: as §3

SMILES strings stand for the structures.

T1 sequence (P20288 whole entry): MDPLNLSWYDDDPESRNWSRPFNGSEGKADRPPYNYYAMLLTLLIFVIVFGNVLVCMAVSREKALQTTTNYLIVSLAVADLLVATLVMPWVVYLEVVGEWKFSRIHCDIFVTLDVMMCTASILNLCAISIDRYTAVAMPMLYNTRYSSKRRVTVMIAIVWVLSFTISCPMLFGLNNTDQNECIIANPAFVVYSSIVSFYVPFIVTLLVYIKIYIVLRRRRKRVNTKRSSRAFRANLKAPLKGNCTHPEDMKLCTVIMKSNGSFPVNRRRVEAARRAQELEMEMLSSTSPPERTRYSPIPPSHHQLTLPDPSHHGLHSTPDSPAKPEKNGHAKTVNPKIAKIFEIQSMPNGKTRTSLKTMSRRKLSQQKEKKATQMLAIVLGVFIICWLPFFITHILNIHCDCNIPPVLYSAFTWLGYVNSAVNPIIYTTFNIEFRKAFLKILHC
D(1A) dopamine receptor (Rattus norvegicus), sequence (P18901 whole entry): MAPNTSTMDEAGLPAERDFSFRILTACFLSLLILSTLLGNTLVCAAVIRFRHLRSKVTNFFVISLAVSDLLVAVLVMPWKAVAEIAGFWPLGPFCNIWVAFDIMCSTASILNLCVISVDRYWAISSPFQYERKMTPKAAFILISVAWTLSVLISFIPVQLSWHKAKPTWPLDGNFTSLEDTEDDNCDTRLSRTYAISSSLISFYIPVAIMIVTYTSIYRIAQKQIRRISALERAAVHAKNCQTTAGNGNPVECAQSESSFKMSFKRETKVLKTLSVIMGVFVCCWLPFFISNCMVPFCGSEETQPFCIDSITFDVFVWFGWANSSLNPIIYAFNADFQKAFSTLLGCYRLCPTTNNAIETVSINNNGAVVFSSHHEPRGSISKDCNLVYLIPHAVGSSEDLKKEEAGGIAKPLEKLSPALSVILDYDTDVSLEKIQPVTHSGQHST
T3 sequence (P08909 whole entry, looked up): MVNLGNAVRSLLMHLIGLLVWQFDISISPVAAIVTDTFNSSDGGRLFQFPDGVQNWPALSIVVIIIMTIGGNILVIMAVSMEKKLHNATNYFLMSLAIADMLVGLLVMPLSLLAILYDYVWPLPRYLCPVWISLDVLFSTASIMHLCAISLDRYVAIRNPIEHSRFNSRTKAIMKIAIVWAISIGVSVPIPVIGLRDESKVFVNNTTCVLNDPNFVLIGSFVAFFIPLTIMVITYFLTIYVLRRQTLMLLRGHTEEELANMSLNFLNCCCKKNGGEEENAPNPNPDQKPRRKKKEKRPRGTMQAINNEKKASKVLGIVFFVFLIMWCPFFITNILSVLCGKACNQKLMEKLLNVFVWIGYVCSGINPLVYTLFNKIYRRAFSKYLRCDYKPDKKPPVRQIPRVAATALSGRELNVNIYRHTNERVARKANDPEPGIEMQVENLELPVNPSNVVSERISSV
T3 sequence (P14842 whole entry, looked up): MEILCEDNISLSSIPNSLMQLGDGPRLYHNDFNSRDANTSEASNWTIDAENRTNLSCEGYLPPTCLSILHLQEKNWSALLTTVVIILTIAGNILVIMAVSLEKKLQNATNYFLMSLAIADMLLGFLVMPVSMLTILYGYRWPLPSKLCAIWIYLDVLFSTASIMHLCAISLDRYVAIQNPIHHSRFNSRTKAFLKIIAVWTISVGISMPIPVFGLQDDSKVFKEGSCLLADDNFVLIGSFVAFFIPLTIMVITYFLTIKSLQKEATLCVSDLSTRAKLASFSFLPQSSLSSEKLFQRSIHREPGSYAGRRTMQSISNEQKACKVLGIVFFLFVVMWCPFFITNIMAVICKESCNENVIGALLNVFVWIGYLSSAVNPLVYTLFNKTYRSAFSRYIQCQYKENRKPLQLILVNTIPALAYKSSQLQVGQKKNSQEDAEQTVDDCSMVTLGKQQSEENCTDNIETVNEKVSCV
T3 sequence (P30994 whole entry, looked up): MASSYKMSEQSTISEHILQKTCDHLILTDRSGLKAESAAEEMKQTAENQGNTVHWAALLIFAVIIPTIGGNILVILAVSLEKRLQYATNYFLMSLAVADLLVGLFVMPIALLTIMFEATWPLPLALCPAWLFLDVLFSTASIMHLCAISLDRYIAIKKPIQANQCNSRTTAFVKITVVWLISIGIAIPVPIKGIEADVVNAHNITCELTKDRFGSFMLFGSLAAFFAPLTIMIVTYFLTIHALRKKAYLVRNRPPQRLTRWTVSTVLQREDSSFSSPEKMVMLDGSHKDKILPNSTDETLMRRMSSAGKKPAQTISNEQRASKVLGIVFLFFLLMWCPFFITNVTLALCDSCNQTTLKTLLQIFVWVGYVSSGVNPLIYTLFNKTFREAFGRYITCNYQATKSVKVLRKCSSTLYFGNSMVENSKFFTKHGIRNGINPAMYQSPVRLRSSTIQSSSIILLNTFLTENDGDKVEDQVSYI
Glutamate receptor ionotropic, NMDA 2C (Rattus norvegicus), sequence (Q00961 20-1237 limits assumed): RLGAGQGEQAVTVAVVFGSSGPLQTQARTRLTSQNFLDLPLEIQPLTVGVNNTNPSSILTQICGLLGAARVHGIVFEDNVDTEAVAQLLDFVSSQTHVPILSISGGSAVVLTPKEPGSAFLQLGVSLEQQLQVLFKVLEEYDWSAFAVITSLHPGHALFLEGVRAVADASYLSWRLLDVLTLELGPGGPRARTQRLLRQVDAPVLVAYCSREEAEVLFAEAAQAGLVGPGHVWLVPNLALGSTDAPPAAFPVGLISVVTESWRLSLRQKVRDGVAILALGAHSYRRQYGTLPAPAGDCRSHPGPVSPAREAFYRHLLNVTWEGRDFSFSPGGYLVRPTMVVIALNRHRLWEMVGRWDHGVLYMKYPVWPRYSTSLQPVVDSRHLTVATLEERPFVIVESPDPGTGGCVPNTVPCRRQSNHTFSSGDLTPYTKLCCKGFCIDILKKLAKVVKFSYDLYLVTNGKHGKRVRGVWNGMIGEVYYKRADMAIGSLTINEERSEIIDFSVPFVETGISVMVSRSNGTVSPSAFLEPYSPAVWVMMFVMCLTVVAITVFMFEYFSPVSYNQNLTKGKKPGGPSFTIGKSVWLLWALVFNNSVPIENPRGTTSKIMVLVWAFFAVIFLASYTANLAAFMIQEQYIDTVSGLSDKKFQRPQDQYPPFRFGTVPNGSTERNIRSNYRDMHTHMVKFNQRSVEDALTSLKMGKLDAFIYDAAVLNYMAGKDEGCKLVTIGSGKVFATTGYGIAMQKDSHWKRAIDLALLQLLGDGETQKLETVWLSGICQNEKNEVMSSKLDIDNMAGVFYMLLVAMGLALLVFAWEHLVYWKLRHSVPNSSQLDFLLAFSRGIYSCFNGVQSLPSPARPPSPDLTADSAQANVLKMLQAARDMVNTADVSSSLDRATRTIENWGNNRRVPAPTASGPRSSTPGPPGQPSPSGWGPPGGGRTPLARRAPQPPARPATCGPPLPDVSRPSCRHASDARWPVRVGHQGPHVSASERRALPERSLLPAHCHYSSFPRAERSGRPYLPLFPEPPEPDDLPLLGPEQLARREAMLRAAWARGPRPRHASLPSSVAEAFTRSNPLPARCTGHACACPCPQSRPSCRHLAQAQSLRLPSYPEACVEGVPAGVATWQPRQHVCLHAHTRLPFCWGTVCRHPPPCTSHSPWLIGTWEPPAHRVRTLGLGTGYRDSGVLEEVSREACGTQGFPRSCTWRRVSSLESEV

Usually IC50 stands for the point on the concentration scale where inhibition reaches its midpoint. A low value points to higher potency. `O=C(CCN1CC=C(c2ccc(Cl)cc2)CC1)c1ccc(F)c(F)c1`: the IC50 on D(2) dopamine receptor [1] was above 5 µM.
Same read-out and setting: for `O=C(CCN1CC=C(c2ccccc2)CC1)c1ccccc1` the value was above 5 µM; for `O=C(CCN1CC=C(c2ccc(Cl)cc2)CC1)c1ccccc1F`, above 5 µM.
For orientation: inhibition means the share of the control response that was lost under treatment. Regarding `O=C(CCN1CC=C(c2ccc(Cl)cc2)CC1)c1ccccc1`, the figures for the inhibition in [2] and in assay [3] were 72.4% and 96.9%, respectively. The compound also yielded a half-maximal inhibitory concentration (IC50) on D(2) dopamine receptor [1] above 5 µM. Moreover, the Binding affinity worked out at 19 in assay [4] and 0 in assay [5].
At D(2) dopamine receptor [1], `CCCN(CCC)CCC(=O)c1ccccc1` showed an IC50 above 5 µM.
Same read-out and setting: for `O=C(CCN1CC=C(c2ccc(F)cc2)CC1)c1ccc(Cl)cc1` the value was above 15 µM; for `c1ccc(CCCCN2CCC(c3ccccc3)CC2)cc1`, 0.335 µM.
Same read-out and setting: for `O=C(CCN1CCC(c2ccccc2)CC1)c1ccccc1` the value was above 5 µM; for `COc1ccc(C(=O)CCN2CC=C(c3ccc(Cl)cc3)CC2)cc1OC`, above 5 µM; for `O=C(CCN1CC=C(c2ccc(Cl)cc2)CC1)c1ccc(Cl)c(Cl)c1`, above 5 µM.
On D(2) dopamine receptor [1], `Clc1ccc(C2=CCNCC2)cc1` displayed an IC50 above 5 µM.
The compound `N#Cc1ccc(C(=O)CC2CCN(CC3CC3)CC2)cc1` registered an IC50 on D(2) dopamine receptor [6] above 1 µM.
Regarding `O=C(CCN1CC=C(c2ccc(F)cc2)CC1)c1ccc(F)cc1`, the concentration for half-maximal inhibition (IC50) on D(2) dopamine receptor [1] is above 10 µM.
For `O=C(CCN1CC=C(c2ccc(F)cc2)CC1)c1ccccc1`, the inhibition amounted to 64.5% in assay [7], 94.8% in [8], 23.9% in [4] and 0% in the assay listed under Rattus norvegicus. The compound also gave an IC50 on D(2) dopamine receptor [1] above 5 µM.
On to `O=C(CCN1CC=C(c2ccc(Cl)cc2)CC1)c1ccc(Cl)cc1`, for which the inhibition in assay [7] was 49.5%; in [8], 84%. At D(2) dopamine receptor [1], this compound yielded an IC50 above 5 µM. The Binding affinity in assay [4] worked out at 31.6; in [9], 5.8.
Compound `CCN(CC)CCC(=O)c1ccccc1` gave a 50% inhibitory concentration (IC50) on D(2) dopamine receptor [1] above 5 µM.
With `O=C(CCN1CC=C(c2ccc(Cl)cc2)CC1)c1ccc(Br)cc1`, on D(2) dopamine receptor [1], the 50% inhibitory concentration (IC50) is above 5 µM.
For `CN(C)CCC(=O)c1ccccc1`, the 50% inhibitory concentration (IC50) at D(2) dopamine receptor [1] is above 5 µM.
For `O=C(CCN1CC=C(c2ccc(Cl)cc2)CC1)c1ccc2c(c1)OCO2`, the IC50 on D(2) dopamine receptor [1] is above 5 µM.
On to `O=C(CCN1CC=C(c2ccc(Cl)cc2)CC1)c1ccc(F)cc1`, for which the IC50 on D(2) dopamine receptor [1] is above 5 µM.
On to `C1=C(c2ccccc2)CCNC1`, for which the IC50 at D(2) dopamine receptor [1] was above 5 µM.
At D(2) dopamine receptor [1], `O=C(CCN1CC=C(c2ccc(F)cc2)CC1)c1ccc(Br)cc1` returned an IC50 above 13 µM.
